This is one part of a sample in which hits are shown more often than they occur.
A1 apoptosis 2 – A1 inhibitors via caspase activation, primary screen, cell-based, luminescence, HTS, two replicates; MEF A1-2A-BIM cells, caspase-Glo luminescence, 3 h; percent of clofoctol response, DMSO zero; caspase activation, % (test concentration not listed); 24,000 tested, under 10 active; in the data active = caspase activation above about 5.9%; inconclusive = no clear call, values can overlap the other calls; inactive = below about 2.2%
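Material: A1-2A-BIM-expressing MEF cells. Buffer or medium: RPMI-1640 plus 10% FBS. Incubation: cells settled overnight, compound exposure 3 h at 37 °C, 5% CO2. Signal: Caspase-Glo 3/7 luminescence, 1 h at room temperature.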
T cruzi intra – inhibitors of intracellular Trypanosoma cruzi, primary screen, cell-based, plate reader, single point, set 2 | intracellular Trypanosoma cruzi in host cells | activity score (inhibition), % at 5.01 µM | 22,000 tested, 4.9% active; in the data active = activity score above about 55%; inconclusive = no clear call, values can overlap the other calls;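 note: parasites and compound incubated about four days before reading; 0% = median of neutral control wells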
INS-1E rescue – protection of INS-1E cells from cytokine death, primary screen, ATP luminescence, single point; INS-1E cytokine-induced death, 48 h; normalised: neutral wells 0, positive control 100; AID 488910, 2010; 20,000 tested, 0.1% active; protection from cytokine-induced ATP loss, % at 10 µM;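 active = mean replicate protection from cytokine-induced ATP loss at least 50% and at least 75% of replicates each reaching 50%; inconclusive = meets only one of the two criteria, mean or replicate share; inactive = fails both the mean and replicate share criteria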
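Material: INS-1E rat cells; Quantity: 8000 cells/well; Buffer or medium: phenol-red-free RPMI with 5% fetal bovine serum; Probe or stimulus: cytokine cocktail of IFN-γ, TNF-α and IL-1β; Compound dosing: single test concentration per compound, delivered by pin transfer; Incubation: 48 h co-treatment, 10 min post-lysis read; Signal: CellTiter-Glo luminescence.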
* hit, by the source's call.

Screening Cc1ccc(S(=O)(=O)Nc2ccc3c(c2)C(=O)N([C@H](C)CO)C[C@@H](C)[C@@H](CN(C)Cc2ccc(C(F)(F)F)cc2)O3)cc1 returned T cruzi intra 59.6* and INS-1E rescue -27.0.
Screening C[C@@H]1CN([C@H](C)CO)C(=O)c2cc(NS(=O)(=O)c3ccccc3)ccc2O[C@H]1CN(C)Cc1ccc(C(=O)Nc2ccccc2N)cc1 returned T cruzi intra -26.2 and INS-1E rescue -22.2.
Screening C[C@@H]1CN([C@H](C)CO)C(=O)c2cccc(NC(=O)c3cnccn3)c2O[C@H]1CN(C)Cc1ccc(C(=O)Nc2ccccc2N)cc1 returned T cruzi intra 54.2 and INS-1E rescue -12.2.
Screening O=C(O)CCCCCC(=O)N/N=C/c1cccnc1 returned T cruzi intra -25.3 and INS-1E rescue -7.3.
`COc1ccc(NC(=O)Nc2cccc3c2O[C@@H](CN(C)Cc2ccc(Cl)c(Cl)c2)[C@@H](C)CN([C@H](C)CO)C3=O)cc1` gave T cruzi intra 58.6* and INS-1E rescue -14.8.
Screening COc1cccc(S(=O)(=O)N(C)C[C@@H]2Oc3ncc(C#Cc4ccc(C(F)(F)F)cc4)cc3C(=O)N([C@H](C)CO)C[C@@H]2C)c1 returned T cruzi intra 88.8*.
C=CCOc1ccccc1/C=N/NC(=O)c1ccccc1O was read as A1 apoptosis 2 -1.9, T cruzi intra -5.0 and INS-1E rescue 11.8.
C[C@@H]1CN([C@H](C)CO)C(=O)Cc2cc(NC(=O)Cc3cn(C)c4ccccc34)ccc2O[C@@H]1CN(C)Cc1ccc(C(=O)O)cc1 was read as A1 apoptosis 2 -0.2, T cruzi intra -4.8 and INS-1E rescue 2.4.
For Cc1ccc(S(=O)(=O)N(C)C[C@@H]2Oc3ccc(NS(=O)(=O)c4ccc(Cl)cc4)cc3C(=O)N([C@H](C)CO)C[C@@H]2C)cc1 the results were A1 apoptosis 2 0.7, T cruzi intra 40.4 and INS-1E rescue 4.8.
Cc1ccc(S(=O)(=O)Nc2ccc3c(c2)CC(=O)N([C@H](C)CO)C[C@@H](C)[C@@H](CN(C)S(=O)(=O)c2ccc(C)cc2)O3)cc1 was read as T cruzi intra 78.3* and INS-1E rescue -7.4.
`COc1ccc(NC(=O)Nc2ccc3c(c2)C(=O)N([C@@H](C)CO)C[C@H](C)[C@@H](CN(C)Cc2ccccc2)O3)cc1` gave A1 apoptosis 2 -0.2, T cruzi intra 25.6 and INS-1E rescue -3.3.
For COc1cccc(OC)c1/C=N/NC(=O)CCCCCC(=O)NO the results were A1 apoptosis 2 -0.8.
For C[C@H](CO)N1C[C@H](C)[C@H](CN(C)S(=O)(=O)c2ccc(C#N)cc2)Oc2ncc(-c3cccc(C(F)(F)F)c3)cc2C1=O the results were A1 apoptosis 2 0.3 and T cruzi intra 9.7.
For Cc1ccc(S(=O)(=O)N(C)C[C@@H]2Oc3c(NC(=O)Nc4cccc5ccccc45)cccc3C(=O)N([C@@H](C)CO)C[C@H]2C)cc1 the results were A1 apoptosis 2 -0.2, T cruzi intra -0.1 and INS-1E rescue 62.1*.
`COc1ccc([Si](C)(C)[C@@H]2[C@@H](CCO)O[C@]3(C(=O)N4c5c(cc(OC)cc53)C(C)=CC4(C)C)[C@H]2C)cc1` gave A1 apoptosis 2 26.7*.
For O=C(CCCCCC(=O)Nc1ccccc1O)N/N=C/c1cc(Br)cs1 the results were A1 apoptosis 2 -0.8, T cruzi intra 4.1 and INS-1E rescue 14.7.
Screening O=C(NO)c1ccc(C(=O)N/N=C/c2ccc(O)c(O)c2O)cc1 returned A1 apoptosis 2 0.0.
`C[C@H](CO)N1C[C@H](C)[C@H](CN(C)Cc2ccc(C(=O)Nc3ccccc3N)cc2)Oc2ccc(NC(=O)Nc3ccc(F)cc3)cc2CC1=O` gave T cruzi intra 66.3* and INS-1E rescue 31.4.
C[C@H](CO)N1C[C@H](C)[C@H](CN(C)Cc2ccc(C(=O)Nc3ccccc3N)cc2)Oc2c(cccc2N(C)C)C1=O was read as T cruzi intra 56.4* and INS-1E rescue 21.0.
[N-]=[N+]=NCc1ccccc1C[C@@]1(C(=O)NCc2ccccc2)N=C(c2ccc(OCCCO)cc2)O[C@@H]1c1ccccc1 was read as A1 apoptosis 2 -0.2.

Screening results (PubChem BioAssay)
